TAAR1 antagonist = antagonists of human TAAR1 | 360,000 compounds, 1.5% hits | AID 624466 | inhibition, % at 3 µM | CHO RD-HGA16 TAAR1, Fluo-8 calcium fluorescence, antagonist | Q96RJ0;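 active = inhibition above a per-plate cutoff, the mean inhibition of test compounds on that plate plus 3 SD, cut at about 49% in these data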
Target sequence (Q96RJ0 whole entry, looked up): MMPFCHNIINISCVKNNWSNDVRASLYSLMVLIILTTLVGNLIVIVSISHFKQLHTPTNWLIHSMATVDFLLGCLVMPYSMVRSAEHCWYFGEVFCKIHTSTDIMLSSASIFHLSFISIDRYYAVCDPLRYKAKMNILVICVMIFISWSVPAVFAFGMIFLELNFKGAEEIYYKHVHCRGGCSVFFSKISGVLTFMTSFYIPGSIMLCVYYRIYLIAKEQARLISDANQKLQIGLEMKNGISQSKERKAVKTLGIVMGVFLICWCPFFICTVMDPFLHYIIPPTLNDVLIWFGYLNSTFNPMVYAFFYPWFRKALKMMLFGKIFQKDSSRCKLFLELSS
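Test system: CHO RD-HGA16 cells bearing hTAAR1 | Reagent: β-PEA, EC80 | Compound dosing: 3 µM, single point | Schedule: Dye loading 75 min at 37 °C, then 30 min room temperature | Signal: Calcium fluorescence with Fluo-8 | Evaluation: Percent inhibition of PEA-evoked calcium signal, max/basal emission ratio | Control set: DMSO-only wells and EC80 β-PEA-stimulated wells | Repeats: Singlicate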
OX1R antag-1 = OX1R (human) antagonism. inhibition, % at 6.6 µM. OX1R-expressing cells, FRET antagonist read-out. AID 485270. O43613. 330,000 compounds, 1.8% hits; in the data active = inhibition mostly above about 38%, no sharp cut-off; inactive = mostly below about 40%
CHO parental Ca = counter-screen for OX1R antagonists: effect in parental CHO cells; parental CHO-K1, ATP-induced calcium, Fluo-8 fluorescence; inhibition, % at 5.6 µM; 330,000 compounds, 0.63% hits; AID 463079;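 active = inhibition above that plate's mean sample inhibition plus 3 SD, cut at about 26% in these data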
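material = parental CHO cells | also added = ATP as calcium-mobilizing challenge | dosing = single point at 5.6 µM | detection = intracellular calcium via Fluo-8 no-wash fluorescent dye | read-out = % inhibition | benchmarks = low control ATP plus DMSO, high control DMSO only | repeats = one well per compound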
TAAR1 ag = agonists of human TAAR1 | Q96RJ0 | CHO RD-HGA16 TAAR1, Fluo-8 calcium fluorescence; vehicle wells 0%, saturating PEA agonist 100% | activation, % at 3 µM | 360,000 compounds, 0.99% hits;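 active = activation above the mean activation of all test compounds in the run plus 3 SD, cut at about 38% in these data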
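Benchmarks: low control DMSO, high control PEA (EC100); System: CHO RD-HGA16 cells carrying human TAAR1 plus Gα16; Detection: Fluo-8 fluorescence, 5 s baseline then 140 s kinetic read; Schedule: 17-24 h plating, Fluo-8 75 min 37 °C, 30 min RT; Read-out basis: % activation from peak over basal fluorescence ratio, DMSO-to-PEA scaled.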
OX1R antag-2 = blocks the human orexin 1 receptor | O43613 | CHO/OX1R cells, Fluo-8 calcium fluorescence, orexin A | 330,000 compounds, 0.43% hits | AID 434989 | inhibition, % at 5 µM;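 active = inhibition above its plate's threshold, mean inhibition of all tested compounds on the plate plus 3 SD, cut at about 37% in these data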
GPR7 antag = antagonists of human GPR7 (neuropeptides B/W receptor 1). P48145. 290,000 compounds, 1.1% hits. inhibition, % at 4.4 µM. GPR7-expressing cells, fluorescence antagonist assay; in the data active = inhibition above about 16%, passing the limit was not always enough;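 note: cells stimulated with the agonist NPW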
Target sequence (P48145 whole entry, looked up): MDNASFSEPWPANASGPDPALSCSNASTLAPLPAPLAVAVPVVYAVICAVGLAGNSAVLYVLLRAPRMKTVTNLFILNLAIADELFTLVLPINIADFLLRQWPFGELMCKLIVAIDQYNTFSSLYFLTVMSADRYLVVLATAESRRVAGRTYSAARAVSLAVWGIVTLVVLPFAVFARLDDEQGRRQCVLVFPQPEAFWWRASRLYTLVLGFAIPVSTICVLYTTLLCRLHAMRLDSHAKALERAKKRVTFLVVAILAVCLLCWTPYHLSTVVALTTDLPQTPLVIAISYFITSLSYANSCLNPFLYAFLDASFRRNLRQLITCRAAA
nonsel antag count = nonselective antagonist in TAAR1 antagonist counter-screen. 2,400 compounds, 77% hits. counterscreen cell line, calcium fluorescence, antagonist mode. AID 651780. shares compounds with TAAR1 antagonist. inhibition, % at 3 µM; in the data active = inhibition above about 22%;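 note: CHO-Ga16 host cells stimulated with ATP at an EC80 level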
TAAR1 ant conf = confirmation of human TAAR1 antagonists | shares compounds with TAAR1 antagonist | TAAR1-expressing cells, fluorescence antagonist read-out | inhibition, % at 3 µM | 2,400 compounds, 40% hits; in the data active = inhibition above about 49%;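 note: CHO-Ga16 host cells challenged with agonist PEA near its EC80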
Ga16 nonsel ag = counter-screen for TAAR1 antagonists: nonselective Ga16 agonists | shares compounds with TAAR1 antagonist | Ga16-expressing cells, calcium fluorescence, agonist counterscreen | activation, % at 3 µM | 2,400 compounds, 18% hits | AID 651953; in the data active = activation above about 12%
TAAR1 ag count = activates human TAAR1 in antagonist counter-screen; 2,400 compounds, 2% hits; shares compounds with TAAR1 antagonist; AID 651955; activation, % at 3 µM; hTAAR1 cell line, fluorescence activation, agonist mode; in the data active = activation above about 37%;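 note: CHO cells stably expressing TAAR1 with calcium dye readout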
Of the large screens only hits and unclear results are named; the others gave an inactive call (follow-up assays come after a bar, where shown). Compounds with a hit are over-represented: about 4.6% of the library has one in this group of screens.

CCN(CC(=O)Nc1cc(Cl)ccc1C)C(=O)C1CCN(c2ncnc3sc(C)c(C)c23)CC1	TAAR1 antagonist 83 (no result: OX1R antag-1, CHO parental Ca, OX1R antag-2, GPR7 antag) | nonsel antag count 34 | TAAR1 ant conf 54 | Ga16 nonsel ag inactive | TAAR1 ag count inactive
C[C@@H]1CC=C[C@@H]2[C@H]1C(=O)N(Cc1ccccc1)[C@H]2c1ccccc1Br	TAAR1 antagonist 69.8 (no result: GPR7 antag) | nonsel antag count inactive | TAAR1 ant conf inactive | Ga16 nonsel ag inactive | TAAR1 ag count inactive
COCCNc1nnc(SC(C)C(=O)Nc2ccc(-c3nc4ccc(C)cc4s3)cc2)s1 (centres undefined)	none
COc1cccc(/C=C(/C(=O)OCC(N)=O)c2ccccc2)c1	TAAR1 antagonist 105.0 | nonsel antag count inactive | TAAR1 ant conf inactive | Ga16 nonsel ag inactive | TAAR1 ag count inactive
Cn1c(CSCc2ccc(Cl)cc2)nnc1SCC(=O)Nc1nccs1	TAAR1 antagonist 61.5 | nonsel antag count 42.3 | TAAR1 ant conf 55.9 | Ga16 nonsel ag 16.9 | TAAR1 ag count inactive
CCc1ccc(N/C(SCc2cccc(F)c2)=C(/C#N)C(=O)NCc2ccco2)cc1	TAAR1 antagonist 50 | nonsel antag count inactive | TAAR1 ant conf inactive | Ga16 nonsel ag inactive | TAAR1 ag count inactive
O=C(Cc1ccc(Br)cc1)Nc1ccc(Cl)cc1	none
CCc1cccc2c(C(=O)COC(=O)c3ccc([N+](=O)[O-])s3)c[nH]c12	none
Cc1cc(C)n(-c2ccc(C(=O)Nc3ccc(C)c(S(=O)(=O)N4CCOCC4)c3)cc2)n1	TAAR1 antagonist 78 | nonsel antag count 41 | TAAR1 ant conf 55 | Ga16 nonsel ag 14 | TAAR1 ag count inactive
C[C@H](NC(=O)c1nc[nH]c1C(=O)NCC(=O)OCc1ccccc1)C(=O)OCc1ccccc1	TAAR1 antagonist 71 | nonsel antag count 36 | TAAR1 ant conf 62 | Ga16 nonsel ag inactive | TAAR1 ag count inactive
CCCCNc1nnc(Cc2ccc(Cl)cc2)c(=O)[nH]1	none (no result: OX1R antag-1, CHO parental Ca, OX1R antag-2)
CC(=O)c1ccc(NC(=O)c2ccc(C)c(S(=O)(=O)N3CCOCC3)c2)cc1	none
Cn1nnnc1SCc1nnc(-c2ccccc2Br)o1	none
O=C(O)c1ccc(N/N=C/c2ccc(-c3cccc(Cl)c3)o2)cc1	none
COC(=O)C1=C(C)N=C2SC(C#N)=C(N)N2C1c1ccc(OCc2ccccc2)cc1 (centres undefined)	none
CCOc1ccc(OCCOCCOc2c(Cl)cccc2Cl)cc1	none
CCCC1(c2ccsc2)NC(=O)NC1=O (centres undefined)	none (no result: OX1R antag-1, CHO parental Ca, OX1R antag-2, GPR7 antag)
Cc1nn(-c2ccccc2)c(N2CCCC2)c1/C=N/n1cnc2scc(-c3ccccc3)c2c1=O	TAAR1 antagonist 54 | nonsel antag count 28 | TAAR1 ant conf inactive | Ga16 nonsel ag inactive | TAAR1 ag count inactive
COc1cccc(CNC(=O)CCn2c(=O)c3cccn3c3cccnc32)c1	none
Cc1ccc(C)c(Cn2cnc3c(nnn3-c3ccc(F)cc3)c2=O)c1	TAAR1 antagonist 72 | nonsel antag count inactive | TAAR1 ant conf inactive | Ga16 nonsel ag inactive | TAAR1 ag count inactive
CC1CCN(C(=O)c2ccc(N(C)S(C)(=O)=O)cc2)CC1	TAAR1 antagonist 107 | nonsel antag count inactive | TAAR1 ant conf inactive | Ga16 nonsel ag inactive | TAAR1 ag count inactive
Cc1csc(=O)n1CCC(=O)OCc1nnc(-c2ccccc2)o1	none (no result: GPR7 antag)
N#C/C(=C\c1ccc(-c2ccc(C(=O)O)cc2)o1)C(=O)Nc1ccc(F)cc1	TAAR1 antagonist 70.1 | nonsel antag count 33.2 | TAAR1 ant conf inactive | Ga16 nonsel ag 16.6 | TAAR1 ag count inactive
CCc1c(C#N)c(SCCC(=O)Nc2ccc(F)cc2)nc2c1C(=O)CC(C)(C)C2	TAAR1 antagonist 74.4 | nonsel antag count 32.8 | TAAR1 ant conf 71.7 | Ga16 nonsel ag inactive | TAAR1 ag count inactive
N=c1n(Cc2ccccc2Cl)c2ccccc2n1CC(O)c1ccco1 (centres undefined)	none
COC(=O)c1cc2c(c3c4cc(C)ccc4n(C(=O)c4ccccc4)c13)C(=O)N(Cc1ccccc1)C2	TAAR1 antagonist 67 (no result: OX1R antag-1, CHO parental Ca, OX1R antag-2, GPR7 antag) | nonsel antag count 29 | TAAR1 ant conf 56 | Ga16 nonsel ag inactive | TAAR1 ag count inactive
CCC(C)c1ccc(NC(=O)COc2c(F)c(F)c(C(F)(F)F)c(F)c2F)cc1 (centres undefined)	TAAR1 antagonist 50.8 | nonsel antag count inactive | TAAR1 ant conf inactive | Ga16 nonsel ag inactive | TAAR1 ag count inactive
OCCNc1nc(Nc2cc(Cl)ccc2OC2CCCC2)nc(N2CCCC2)n1	TAAR1 antagonist 49.0 (no result: GPR7 antag) | nonsel antag count 21.9 | TAAR1 ant conf inactive | Ga16 nonsel ag inactive | TAAR1 ag count inactive
CC(Oc1ccc(Br)cc1)C(=O)Nc1ccncc1 (centres undefined)	none
Cc1cc(C)c2c(N)c(C(=O)c3ccc(Cl)cc3Cl)sc2n1	TAAR1 antagonist 76 | nonsel antag count 37 | TAAR1 ant conf 55 | Ga16 nonsel ag inactive | TAAR1 ag count inactive
COc1cc(CNC(=O)c2ccc3c(c2)S(=O)(=O)c2ccccc2C3=O)cc(OC)c1	none (no result: GPR7 antag)
CCCC[n+]1ccn(C2=C([O-])c3ccccc3C(=O)/C2=N\S(=O)(=O)c2ccc(Br)cc2)c1	none
CCN=C1SC(CC(=O)Nc2ccc(C(F)(F)F)cc2)C(=O)N1CC (centres undefined)	TAAR1 antagonist 77.3 | nonsel antag count 38.0 | TAAR1 ant conf 64.5 | Ga16 nonsel ag 12.6 | TAAR1 ag count inactive
COc1cc(OC)c(N(C)S(=O)(=O)c2cccc(C(=O)Nc3nccs3)c2)cc1Cl	TAAR1 antagonist 63 (no result: GPR7 antag) | nonsel antag count 28 | TAAR1 ant conf inactive | Ga16 nonsel ag inactive | TAAR1 ag count inactive
CC(=O)N(Cc1c(C#N)c2ccccc2n1C)c1ccccc1	none
CCOC(=O)C1=C(C)NC(C)=C(C(=O)OCC)C1C(=O)OCC(=O)NC1CCCCC1	TAAR1 antagonist 61 (no result: GPR7 antag) | nonsel antag count 27 | TAAR1 ant conf 52 | Ga16 nonsel ag inactive | TAAR1 ag count inactive
CCOC(=O)Cn1c(S(=O)(=O)Cc2ccc(F)cc2)nc(-c2ccccc2)c1-c1ccccc1	none

Compound activity from PubChem BioAssay.
